The test system of test [1] is FTC-133. Nature of the test: Induction of apoptosis in human FTC-133 cells assessed as caspase-3 activation at 50 uM after 24 hrs by fluorescence microscopic analysis (reference value: 2.51 +/- 1%). Format: functional.
Test [2] deals with 8305C. Nature of the test: Induction of apoptosis in human 8305C cells assessed as caspase-3 activation at 50 uM after 24 hrs by fluorescence microscopic analysis (reference value: 3.22 +/- 1%). It is filed as functional.
Test [3] relates to FTC-133. Briefly: Cytotoxicity against human FTC-133 cells assessed as reduction in cell viability at 50 uM after 24 hrs by MTT assay. It is filed as functional, cell-based. In outline:
(§1)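 Cultures were treated at 50 µM for 24 h at 37 °C in 5% CO2 alongside untreated controls. Viability was read by MTT reduction (0.5% MTT in PBS pH 7.4, 1 h), with formazan dissolved in DMSO and OD measured at 570 nm.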

Test [4] concerns FTC-133. Nature of the test: Induction of apoptosis in human FTC-133 cells assessed as DNA fragmentation at 50 uM after 24 hrs by SYBR green-1 staining-based electrophoretic analysis. It is filed as functional, cell-based. In outline: (§2)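 After 24 h of treatment, DNA was extracted from untreated and treated cells. Fragments were separated on a 2% agarose gel with SYBR Green I staining, and GAPDH-1 served as the reference gene.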

Test [5] concerns 8305C. Briefly: Cytotoxicity against human 8305C cells assessed as reduction in cell viability after 24 hrs by MTT assay. It is filed as functional, cell-based. The method, boiled down:
(§3)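 Cells seeded at 6 × 10^5 per well and exposed to 5–100 µM for 24 h at 37 °C in 5% CO2. Then 0.5% MTT in PBS (pH 7.4) was added for 1 h, supernatant replaced with DMSO, and OD read at 570 nm. IC50 was read graphically from dose-effect curves. Values are mean ± SD of four independent experiments, each run in triplicate.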
For orientation: Formazan colour is commonly taken as a measure of viable cells.

The subject of test [6] is 8305C. Nature of the test: Cytotoxicity against human 8305C cells assessed as reduction in cell viability at 50 uM after 24 hrs by MTT assay. Format: functional, cell-based. The method, boiled down: as §1
In test [7] the test system is FTC-133. Briefly: Cytotoxicity against human FTC-133 cells assessed as reduction in cell viability after 24 hrs by MTT assay. Format: functional, cell-based. To be noted: FTC-133, 24 h. The method, boiled down: as §3
Test [8] relates to 8305C. Nature of the test: Induction of apoptosis in human 8305C cells assessed as DNA fragmentation at 50 uM after 24 hrs by SYBR green-1 staining-based electrophoretic analysis. It is filed as functional, cell-based. In outline: as §2

Drawing on ChEMBL document CHEMBL2417413, “Synthesis and biological evaluation of 1,7,8,8a-tetrahydro-3H-oxazolo[3,4-a]pyrazin-6(5H)-ones as antitumoral agents” (Bioorg Med Chem, 2013), this text covers Activity and IC50 for 4 compounds.

Activity calls are given as the source filed them. The calls are words filed in the database; no cut-off is given here.

For the compound `O=C1CN2/C(=N/c3ccc4ccc5cccc6ccc3c4c56)OCC2CN1c1ccccc1` (configuration not stated), the Activity in test [1] came out at 29.3%; in test [2], 18.24%. Moreover, the result in test [3], in test [4], in test [6] and in test [8] was Active. Also, the IC50 (commonly the concentration needed to halve the response being measured) in test [5] is 80.3 µM; in test [7], 74.2 µM.
In the case of `O=C1CN2/C(=N/c3ccc4ccc5cccc6ccc3c4c56)OCC2CN1C1CCCCC1` (configuration not stated), the Activity is reported as 89.24% in test [1] and 68.3% in test [2]. The outcome in test [3], in test [4], in test [6] and in test [8] was Active. Also, the IC50 in test [5] turned out to be 68.5 µM; in test [7] it was 48.3 µM.
For `O=C1CN2/C(=N/c3cccc4ccccc34)OCC2CN1C1CCCCC1` (configuration not stated), the figures for the Activity in test [1] and in test [2] were 90.56% and 78.56%, respectively. Moreover, the outcome in test [3], in test [4], in test [6] and in test [8] was Active. Besides, the IC50 came out at 61 µM in test [5] and 44.8 µM in test [7].
Take `O=C1CN2/C(=N/c3ccccc3)OCC2CN1C1CCCCC1` (configuration not stated): the values for the Activity in test [1] and in test [2] were 88.68% and 75.88%, respectively. Further, the outcome in test [3], in test [4], in test [6] and in test [8] was Active. Besides, the IC50 was 70.7 µM in test [5] and 50 µM in test [7].
